Source: PubChem BioAssay
CHO parental Ca: ATP-evoked calcium signal inhibitors, parental CHO, primary screen, counter-screen for OX1R antagonist project, cell-based, fluorescence, Fluo-8 calcium dye. parental CHO-K1, ATP-induced calcium, Fluo-8 fluorescence. inhibition, % at 5.6 µM. 330,000 tested, 0.63% active. AID 463079, 2010;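 active means inhibition above that plate's mean sample inhibition plus 3 SD, cut at about 26% in these data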;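 further: 0% = ATP-challenged DMSO wells and 100% = DMSO wells without ATP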
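Material: parental CHO cells / Compound: single nominal dose of 5.6 µM per compound / Signal: Fluo-8 fluorescence / Replicates: singlicate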
OX1R antag-1: OX1R (HCRTR1) antagonists, primary screen, fluorescence, CHO/OX1R cells, Fluo-8 calcium, orexin A; Fluo-8 calcium fluorescence; inhibition, % at 5 µM; 330,000 tested, 0.43% active;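 active means inhibition above its plate's threshold, mean inhibition of all tested compounds on the plate plus 3 SD, cut at about 37% in these data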;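 further: 0% = orexin A challenge wells and 100% = SB-334867-A antagonist wells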
TAAR1 antagonist: human TAAR1 antagonists, primary screen, Fluo-8 calcium fluorescence, CHO RD-HGA16 cells; Trace amine-associated receptor 1 (Homo sapiens), Q96RJ0; antagonist; inhibition, % at 3 µM; 360,000 tested, 1.5% active; AID 624466, 2012;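 active means inhibition above a per-plate cutoff, the mean inhibition of test compounds on that plate plus 3 SD, cut at about 49% in these data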;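 further: 0% = DMSO plus EC80 beta-PEA response and 100% = DMSO alone without agonist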
Target sequence (Q96RJ0 whole entry, looked up): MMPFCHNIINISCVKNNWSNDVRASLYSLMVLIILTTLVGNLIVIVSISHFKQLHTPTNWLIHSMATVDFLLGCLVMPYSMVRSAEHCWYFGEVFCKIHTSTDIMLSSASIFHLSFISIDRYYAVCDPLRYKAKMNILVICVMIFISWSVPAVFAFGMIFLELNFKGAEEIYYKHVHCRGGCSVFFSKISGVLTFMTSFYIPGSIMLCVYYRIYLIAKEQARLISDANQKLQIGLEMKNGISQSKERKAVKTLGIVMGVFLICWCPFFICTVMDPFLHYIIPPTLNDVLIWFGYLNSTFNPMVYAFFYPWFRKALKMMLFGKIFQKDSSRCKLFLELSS
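Test system – hTAAR1-expressing CHO RD-HGA16 cells, Gα16-coupled · Reagent – β-PEA at EC80 concentration, post-compound challenge · Compound dosing – 3 µM, single point · Timing – 140 s kinetic read after compound, 140 s after agonist · Detection – Fluo-8 intracellular calcium dye fluorescence, real-time kinetic reads · Control set – DMSO and EC80 PEA controls · Repeats – n of 1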
OX1R antag-2: antagonists of human orexin 1 receptor (OX1R). OX1R-expressing cells, FRET antagonist read-out. inhibition, % at 6.6 µM. 330,000 tested, 1.8% active; in the data active means inhibition mostly above about 38%, no sharp cut-off; inactive means mostly below about 40%;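 further: 0% = agonist challenge alone and 100% = reference antagonist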
TAAR1 ag: human TAAR1 agonists, primary screen, Fluo-8 calcium fluorescence, CHO RD-HGA16 cells; vehicle wells 0%, saturating PEA agonist 100%; 360,000 tested, 0.99% active; Trace amine-associated receptor 1 (Homo sapiens), Q96RJ0; activation, % at 3 µM;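 active means activation above the mean activation of all test compounds in the run plus 3 SD, cut at about 38% in these data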
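Assay system: CHO-derived RD-HGA16 cells with stable Gα16 and human TAAR1; timing: 17-24 h seeding, 75 min 37 °C dye, 30 min RT; read-out: % activation from peak over basal fluorescence ratio, DMSO-to-PEA scaled; measured by: kinetic Fluo-8 calcium fluorescence; benchmarks: low control DMSO, high control PEA (EC100); doses: 3 µM single concentration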
GPR7 antag: GPR7 receptor antagonists, primary screen, cell-based, fluorescence, single concentration; Neuropeptides B/W receptor type 1 (Homo sapiens), P48145; GPR7-expressing cells, fluorescence antagonist assay; inhibition, % at 4.4 µM; 290,000 tested, 1.1% active; in the data active means inhibition above about 16%, passing the limit was not always enough;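 further: cells stimulated with the agonist NPW; 0% = agonist with vehicle and 100% = vehicle without agonist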
Target sequence (P48145 whole entry, looked up): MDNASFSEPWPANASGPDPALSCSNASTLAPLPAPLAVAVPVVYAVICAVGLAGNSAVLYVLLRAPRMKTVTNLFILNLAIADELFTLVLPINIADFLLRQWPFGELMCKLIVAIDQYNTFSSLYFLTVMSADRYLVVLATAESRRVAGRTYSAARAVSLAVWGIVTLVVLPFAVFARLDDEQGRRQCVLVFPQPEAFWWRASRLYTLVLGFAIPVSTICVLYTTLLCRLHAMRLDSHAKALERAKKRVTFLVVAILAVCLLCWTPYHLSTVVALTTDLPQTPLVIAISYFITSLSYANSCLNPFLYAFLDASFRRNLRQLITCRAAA
* = called active by the depositor; / = no result shown. In the library only some 4.6% were active in any assay of this set; here they are far more common.

SMILES	CHO parental Ca	OX1R antag-1	TAAR1 antagonist	OX1R antag-2	TAAR1 ag	GPR7 antag
O=C(Nc1nccs1)c1ccc(-c2ccc(Cl)cc2)o1	-31.0	5.7	-13.9	49.4*	-2.0	-10.4
CC(/C=C1\SC(=O)N(CCCC(=O)O)C1=O)=C\c1ccccc1	-6.4	-4.3	-6.0	10.6	3.7	-6.3
COC(=O)[C@]12C[C@H](CC(=O)NCc3ccccc3)C(=O)N(Cc3ccccc3)C1=C[C@H](C(C)C)O[C@@H]2C1CC1	/	/	-6.3	/	-2.6	/
OCCC1CN(Cc2ccccc2OC2CCCC2)CCN1Cc1ccsc1 (centres undefined)	-21.4	-24.6	-4.5	5.9	9.2	20.1*
COc1ccc(NC(=O)N(C)C[C@H]2Oc3ccc(NC(=O)CCN4CCOCC4)cc3C(=O)N([C@@H](C)CO)C[C@H]2C)cc1	4.3	4.3	-4.9	6.7	1.5	/
COc1ccc(CN(C)C(=O)c2cc(S(=O)(=O)NCc3ccccc3)ccc2C)c(OC)c1	0.8	9.9	40.2	33.1*	6.5	/
Cc1cc(N=Nc2ccccc2C(=O)O)c(C)c(C)c1O	6.0	-3.0	-27.4	49.8*	0.3	-5.4
CN(N=Cc1ccc2c(c1)OCO2)C(=O)c1ccccc1N	/	/	3.4	/	0.4	/
Clc1cccc(CNc2nc(-c3cccnc3)nc3ccccc23)c1	/	/	45.4	/	6.1	5.7
Cc1cccc(-c2ncc(CN3CCN(CCC(C)C)C(CCO)C3)cn2)c1 (centres undefined)	-13.0	-29.8	-12.4	17.0	6.8	18.5*
Cc1ccc(/C=C2\SC(=S)N(CCC(=O)N3CCCCC3)C2=O)cc1	-8.1	-16.6	3.0	9.4	-3.3	-10.0
COc1ccc2[nH]c3c(N4CCC(O)(c5cccc(C(F)(F)F)c5)CC4)ncnc3c2c1	-5.6	-13.7	51.2*	12.9	14.1	-1.2
CN(C)C(=O)/C(C#N)=C\c1cc(Br)c(Sc2ccc(Cl)cc2)o1	-16.3	-22.8	/	10.6	/	-1.9
COC(=O)c1sc(NC(=O)c2cc(-c3ccccc3)nc3ccccc23)c(C#N)c1C	-8.3	13.8	34.9	71.7*	10.7	-1.1
N#Cc1cccc(NC(=O)COC(=O)c2cccc(N3C(=O)c4ccccc4C3=O)c2)c1	-8.2	-5.0	60.1*	26.3	8.0	6.2
CCN1CCN(c2cc(N3CCN(C(=O)c4ccco4)CC3)c3c4c(onc24)-c2ccccc2C3=O)CC1	-20.2	-26.3	/	69.0*	/	6.5
O=C(c1c(F)c(F)c(F)c(F)c1F)N1CCN(c2cccc(C(F)(F)F)c2)CC1	0.9	-2.0	8.2	18.7	1.1	-11.6
COc1ncnc2sc(-c3ccccc3)cc12	0.0	-20.9	-10.2	0.0	-0.6	-6.0
COc1ccc(CCNc2ncnc3c2oc2ccccc23)cc1OC	78.9*	59.9*	60.7*	77.9*	12.3	37.5*
COC(=O)[C@]12C[C@H](CC(=O)N3CCN(C(=O)c4ccco4)CC3)C(=O)N(Cc3ccc4c(c3)OCO4)C1=C[C@H](COCc1ccccc1)O[C@@H]2C	/	/	11.5	/	2.2	/
Cc1ccc(C(=O)N2CCOCC2)cc1S(=O)(=O)N1CCCC1	5.5	-5.7	-17.3	-1.2	0.9	-5.2
Cc1cc(NC(=O)c2c(F)cccc2F)n(-c2nc3ccccc3[nH]2)n1	-20.6	-33.0	22.8	2.8	4.5	-19.2
O=C(COC(=O)c1ccc(O)cc1)Nc1ccc(Cl)cc1	-6.5	3.8	47.3	10.3	41.4*	7.7
N=c1c(C(=O)NCC2CCCO2)cc2c(=O)n3ccccc3nc2n1Cc1ccco1 (centres undefined)	-10.0	-10.3	3.6	57.1*	-0.3	-6.6
CCN(c1ccccc1)C1(O)C(=O)c2ccccc2C1=O	-2.1	-14.3	12.9	11.8	3.4	19.6*
SMILES	CHO parental Ca	OX1R antag-1	TAAR1 antagonist	OX1R antag-2	TAAR1 ag	GPR7 antag
CN(C)S(=O)(=O)c1cccc(COC(=O)Cc2c(F)cccc2Cl)c1	45.4*	-14.4	19.7	31.9	1.7	0.4
O=C(COC(=O)c1ccc([N+](=O)[O-])o1)Nc1ccc(Br)cc1F	-0.1	-7.1	15.9	28.1*	-2.9	/
CC(CCc1ccccn1)C(=O)c1ccccc1 (centres undefined)	/	/	11.0	/	1.1	/
CCOc1ccc(NC(=O)/C(C#N)=C/c2cn(CC(=O)O)c3ccccc23)cc1	/	/	-17.5	/	-0.7	-13.0
Cc1ccccc1-n1sc2cc(F)ccc2c1=O	35.4*	13.0	39.5	27.1	44.0*	-11.4
CCc1c(C)nc(SCC(=O)c2cccs2)c(C#N)c1C	-5.9	-4.0	8.9	63.7*	12.1	8.1
C/C(=N\NC(=O)C(N)=O)c1cccc([N+](=O)[O-])c1	13.4	21.1	-8.7	18.4	-0.5	-2.2
CC1CCCN(S(=O)(=O)c2cc(C(=O)NCCc3ccc(S(N)(=O)=O)cc3)ccc2Cl)C1 (centres undefined)	/	/	49.6*	/	15.6	/
CC1(C)N=c2ccc([N+](=O)[O-])c(N)c2=[N+]1[O-]	-7.0	2.7	-25.1	75.4*	2.0	-2.2
CCCCn1c(=O)[nH]c(=O)c2c1ncn2Cc1ccco1	-9.5	-15.6	/	19.0	/	-14.4
Cc1ccc(NC(=O)CSC2=NN3CCCC(=O)N=C3S2)cc1Cl	7.1	-4.1	28.9	28.1	42.0*	-2.4
CC(=O)N1CC(C)Sc2ccc(S(=O)(=O)NCCc3ccc(C)cc3)cc21 (centres undefined)	-4.4	-17.6	-15.2	47.3	10.4	0.2
COc1nc(N2CCOCC2)nc(-n2cccc2)n1	-5.2	-6.7	6.6	14.7	4.0	-12.4
CC(NC(=O)COC(=O)c1cc([N+](=O)[O-])ccc1N1CCOCC1)c1ccccc1 (centres undefined)	-22.9	-30.8	-3.3	50.8*	4.4	-13.0
O=C(c1[nH]c(C(F)(F)F)nc1-c1ccccc1)N1CCN(c2ncc(C(F)(F)F)cc2Cl)CC1	/	/	48.9*	/	48.5*	/
C/C(=N\Nc1cccc2cccnc12)c1ccccn1	-6.2	-9.2	-30.3	42.5*	-2.3	-1.6
CC(C)Oc1ccc(F)cc1-c1cc(C(=O)NCc2ccc(C(F)(F)F)cc2)[nH]n1	/	/	54.0*	/	2.4	/
